Bioassay records deposited in PubChem by several laboratories.
Hits are enriched below; roughly 3.1% of the tested compounds scored in any of these assays.
PAFAH1B3 FP inh: inhibitors of human PAFAH1B3; Q15102; recombinant PAFAH1B3, FP-rhodamine probe, fluorescence polarization; inhibition, % at 3.39 µM; 340,000 compounds, 0.28% hits;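 active = inhibition above the screen-wide average of all tested compounds plus 3 SD, cut at about 25% in these data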
PAFAH1B2 FP inh: inhibitors of human PAFAH1B2; recombinant PAFAH1B2, FP-rhodamine activity probe, fluorescence polarization; 340,000 compounds, 1.2% hits; P68402; AID 492953; inhibition, % at 3.39 µM;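 active = inhibition above the mean of all tested compounds plus 3 SD, cut at about 24% in these data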
PAFAH2 inh: inhibitors of human PAFAH2. Q99487. recombinant PAFAH2, FP-rhodamine activity probe, fluorescence polarization. inhibition, % at 3.39 µM. 340,000 compounds, 0.99% hits;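 active = inhibition above the mean over all tested compounds plus 3 SD, cut at about 30% in these data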;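 note: inhibitors block probe labeling of enzyme so polarization drops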
Apaf1 inhib: blocks human Apaf-1 apoptosome activity; inhibition, % at 20 µM; 330,000 compounds, 0.71% hits; O14727; reconstituted apoptosome caspase-3 activity, DEVD-Rh110 fluorescence; active = inhibition of at least 40% at 20 µM
Target sequence (O14727 whole entry, looked up): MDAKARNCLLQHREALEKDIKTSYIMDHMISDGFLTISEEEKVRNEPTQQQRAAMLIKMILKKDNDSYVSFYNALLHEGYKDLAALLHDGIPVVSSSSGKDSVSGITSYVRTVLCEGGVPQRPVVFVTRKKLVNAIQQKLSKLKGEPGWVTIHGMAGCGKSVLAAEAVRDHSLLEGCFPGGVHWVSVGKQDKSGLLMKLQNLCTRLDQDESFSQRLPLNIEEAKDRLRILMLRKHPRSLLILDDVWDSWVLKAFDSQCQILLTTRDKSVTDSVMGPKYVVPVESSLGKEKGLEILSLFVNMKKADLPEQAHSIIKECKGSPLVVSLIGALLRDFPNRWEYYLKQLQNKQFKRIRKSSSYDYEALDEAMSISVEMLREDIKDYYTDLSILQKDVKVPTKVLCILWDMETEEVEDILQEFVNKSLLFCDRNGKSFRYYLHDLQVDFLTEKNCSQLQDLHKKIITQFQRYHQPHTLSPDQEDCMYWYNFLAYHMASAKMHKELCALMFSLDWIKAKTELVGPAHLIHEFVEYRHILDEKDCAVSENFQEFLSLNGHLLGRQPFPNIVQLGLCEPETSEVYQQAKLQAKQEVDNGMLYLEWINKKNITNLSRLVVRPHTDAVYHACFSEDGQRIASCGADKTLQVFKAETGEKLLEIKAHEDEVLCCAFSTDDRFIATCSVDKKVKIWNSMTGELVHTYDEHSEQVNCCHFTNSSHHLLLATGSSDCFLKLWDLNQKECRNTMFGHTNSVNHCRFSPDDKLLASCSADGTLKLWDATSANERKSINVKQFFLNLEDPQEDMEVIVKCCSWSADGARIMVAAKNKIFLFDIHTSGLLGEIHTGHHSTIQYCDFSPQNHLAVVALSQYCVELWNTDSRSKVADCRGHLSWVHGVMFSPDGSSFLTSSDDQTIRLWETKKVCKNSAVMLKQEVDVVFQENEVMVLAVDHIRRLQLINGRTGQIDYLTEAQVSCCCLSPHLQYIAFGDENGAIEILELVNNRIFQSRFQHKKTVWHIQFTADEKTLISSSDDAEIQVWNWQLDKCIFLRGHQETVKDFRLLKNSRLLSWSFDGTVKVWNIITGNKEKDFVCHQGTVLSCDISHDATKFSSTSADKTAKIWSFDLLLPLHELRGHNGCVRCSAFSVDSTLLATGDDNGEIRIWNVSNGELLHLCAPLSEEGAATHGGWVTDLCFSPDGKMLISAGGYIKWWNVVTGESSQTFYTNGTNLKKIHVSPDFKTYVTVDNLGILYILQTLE
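Material: biochemical Apaf-1 apoptosome reconstitution. Medium: Hepes buffer, pH 7.5. Also added: cytochrome c activation, bis-DEVD rhodamine 110 substrate. Timing: 30 min compound preincubation, 50 min activation, room temperature. Measured by: rhodamine 110 fluorescence at Ex 480/Em 540 nm.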
pPAFAH FP inh: pPAFAH (human) enzyme inhibition; inhibition, % at 3.39 µM; Q13093; recombinant pPAFAH, FP-rhodamine probe fluorescence polarization; AID 463082; 330,000 compounds, 1.5% hits;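 active = inhibition above the mean inhibition across the screen plus 3 SD, cut at about 25% in these data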;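 note: inhibitors block binding of the rhodamine activity-based probe so polarization drops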
pPAFAH confirm: confirmation of human plasma PAF acetylhydrolase (pPAFAH) inhibitors; shares compounds with pPAFAH FP inh; recombinant pPAFAH, FP-Rh probe fluorescence polarization; inhibition, % at 3.39 µM; 2,300 compounds, 72% hits;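 active = mean inhibition of the triplicate above the hit cutoff set for the earlier primary screen, cut at about 25% in these data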
Large screens that a line does not name were inactive (follow-up assays come after a bar, where shown).

Cc1ccc(-n2nc3c(=O)n(CCCC(=O)NCc4ccccc4Cl)nc(C)c3c2C)cc1	none
CN(c1ccccc1)S(=O)(=O)c1cccc(C(=O)NCCc2ccc(O)c(O)c2)c1	pPAFAH FP inh 36.6 | pPAFAH confirm 42.9
CCOc1cc(CNCCO)cc(Br)c1OCc1ccc(Cl)cc1Cl	pPAFAH FP inh 42.0 | pPAFAH confirm 30.4
COc1ccc2nc(NC(=O)CSc3nnc(C)n3N)sc2c1	pPAFAH FP inh 37.9 | pPAFAH confirm inactive
O=C(CNC(=O)c1ccccc1)N/N=C/C=C/c1ccccc1	none
Cc1ccc(-c2cc(-c3ccco3)c(C#N)c(=O)[nH]2)cc1	pPAFAH FP inh 34.8 | pPAFAH confirm inactive
O=C(Oc1ccnc2cc(Cl)ccc12)N1CCOCC1	pPAFAH FP inh 39.6 | pPAFAH confirm 37.2
COc1ccc(S(=O)(=O)Nc2c(C(=O)O)[nH]c3ccccc23)c(OC)c1	pPAFAH FP inh 51.0 | pPAFAH confirm inactive
CCOC(=O)c1c(CN(C)C)n(C)c2ccc(OC(C)=O)cc12	none
Cc1ccc(-c2cc(C(=O)N3CCN(c4ccccc4O)CC3)c3ccccc3n2)o1	pPAFAH FP inh 65.5 | pPAFAH confirm inactive
Cc1ccc(C(C)(C)NC(=O)C2CCC(=O)N(Cc3ccccc3F)C2)cc1 (stereo not drawn)	none
Cc1ccccc1N/N=C/c1sc(=O)n(Cc2cccc(C(=O)O)c2)c1Cl	pPAFAH FP inh 34.8 | pPAFAH confirm 25.2
COc1cc2nc(CN3CCOCC3)n(CC(=O)N3CCCCCC3)c(=O)c2cc1OC	pPAFAH FP inh 55.6 | pPAFAH confirm inactive
O=c1nc2s/c(=C\c3ccco3)c(=O)n2nc1Cc1ccc(F)cc1	pPAFAH FP inh 39.7 | pPAFAH confirm inactive
Cc1ccc(-c2nc3s/c(=C\c4ccco4)c(=O)n3n2)cc1	none
N#Cc1c(NC(=O)c2ccccc2Cl)n(Cc2ccccc2)c2nc3ccccc3nc12	PAFAH1B3 FP inh 63.3, PAFAH1B2 FP inh 53.1, PAFAH2 inh 64.3, pPAFAH FP inh 38.4 (no result: Apaf1 inhib) | pPAFAH confirm 34.8
COc1cccc(NC(=O)C(NCC(C)(C)CN(C)C)c2ccccc2)c1 (stereo not drawn)	none
O=C(Nc1cnc2ccccc2c1)c1ccncc1	pPAFAH FP inh 51.6 | pPAFAH confirm inactive
O=C(O)CN1C(=O)/C(=C/c2ccsc2)SC1=S	none (no result: PAFAH1B3 FP inh, PAFAH1B2 FP inh, PAFAH2 inh)
CN(C)S(=O)(=O)c1ccc(N2CCCC2)c(C(=O)OCC(=O)N2CCN(c3ccccc3)CC2)c1	none
CC(C)n1c(N2CCN(S(=O)(=O)c3cccc([N+](=O)[O-])c3)CC2)nc2ccccc21	none
COc1ccccc1-c1ccc(/C=C2/C=C(C)OC2=O)o1	none
Cc1ccc(C)c(NS(=O)(=O)c2ccc(OCC(=O)NCc3ccco3)cc2)c1	pPAFAH FP inh 39.3 | pPAFAH confirm inactive
COc1cc(OC)cc(-c2c(-c3cccs3)c3cc(-c4ccc(OCc5ccccc5)cc4)ccc3n2C)c1	pPAFAH FP inh 45.3 | pPAFAH confirm inactive
CC1CN(C(=O)c2ccc(CNS(=O)(=O)c3cccc(Cl)c3)cc2)CC(C)O1 (stereo not drawn)	none (no result: pPAFAH FP inh)
CCOC(=O)C1CCCN(C(=O)c2cc(-c3ccco3)nc3ccccc23)C1 (stereo not drawn)	pPAFAH FP inh 48.5 | pPAFAH confirm 40.0
O=C(O)CN1C(=O)/C(=C\c2cc(Br)ccc2OCc2ccc(Cl)cc2Cl)SC1=S	PAFAH2 inh 33.1, pPAFAH FP inh 52.2 | pPAFAH confirm 66.9
COc1ccc(-c2csc3nc(-c4ccccc4OC)oc(=O)c23)cc1	none
C[C@@H](NC(=O)c1nc[nH]c1C(=O)N[C@@H](CCCCNC(=O)OC(C)(C)C)C(=O)OC(C)(C)C)c1ccccc1	pPAFAH FP inh 35.5 | pPAFAH confirm 30.2
CCc1cc(=O)oc2cc(C)c(CN3CCCCC3)c(O)c12	pPAFAH FP inh 47.5 (no result: Apaf1 inhib) | pPAFAH confirm inactive
Cc1cccc(C)c1OCC(O)CNC(C)(C)C (stereo not drawn)	none
C=CCOc1ccccc1CN1CCC(n2nccc2NC(=O)c2ccccc2)CC1	none
COc1cc(-c2nnc(SCc3cc(=O)oc4cc(O)c(O)cc34)o2)cc(OC)c1OC	PAFAH1B3 FP inh 27.8, PAFAH2 inh 41.9, pPAFAH FP inh 59.3 | pPAFAH confirm 75.3
CCc1cc(=O)oc2cc(C)c(CN3CCCC3)c(O)c12	pPAFAH FP inh 63.5 | pPAFAH confirm inactive
C=C1c2cccc(O)c2C(O)=C2C(=O)[C@]3(O)C(O)=C(C(N)=O)C(=O)[C@@H](N(C)C)[C@@H]3[C@@H](O)[C@H]12	pPAFAH FP inh 94.8 | pPAFAH confirm inactive
CC1CCC(C(C)C)C(OC(=O)COC(=O)c2cccn2C)C1 (stereo not drawn)	none
COc1cc(OC)c2c(O)c3c(c(-c4c5c(c(O)c6c(OC)cc(OC)cc46)CO[C@@H](C)[C@H]5O)c2c1)[C@H](O)[C@H](C)OC3	pPAFAH FP inh 78.0 | pPAFAH confirm 67.6
c1coc(-c2nc3ccccc3nc2-c2ccco2)c1	PAFAH1B3 FP inh 25.7, PAFAH2 inh 39.9, pPAFAH FP inh 44.0 | pPAFAH confirm inactive
CC(C)=CCc1c2c(c3occ(-c4ccc(O)cc4)c(=O)c3c1O)C=CC(C)(C)O2	none
CCCCN(C(=O)c1ccc(NC2CC2)c([N+](=O)[O-])c1)c1c(N)n(CCCC)c(=O)[nH]c1=O	none (no result: pPAFAH FP inh)
COC(=O)c1ccccc1NC(=O)COC(=O)c1ccc(C)c(NC(=O)c2ccco2)c1	none
Cc1ccc(/C(N)=N/OC(=O)CSc2ccccc2)cc1	none
COCCN(C(=O)COc1ccccc1C#N)c1c(N)n(Cc2ccccc2)c(=O)[nH]c1=O	none
COc1ccc(CNC(=O)c2ccc(N3CCCC3=O)cc2)cc1	none
O=C(CCCN1C(=O)/C(=C/c2ccccc2Cl)SC1=S)NNC(=O)c1cccnc1	none
C[C@H](CO)N1C[C@H](C)[C@@H](CN(C)C(=O)Nc2ccc(C(F)(F)F)cc2)Oc2ccc(NS(=O)(=O)c3ccc(F)cc3)cc2C1=O	pPAFAH FP inh 60.7 | pPAFAH confirm 59.0
C[C@H](CO)N1C[C@H](C)[C@@H](CN(C)C(=O)Nc2ccc(C(F)(F)F)cc2)Oc2ccc(NS(=O)(=O)c3ccccc3)cc2C1=O	pPAFAH FP inh 76.4 | pPAFAH confirm 68.4
CC(C)(C)c1cc(NC(=O)COC(=O)c2nccnc2N)n(-c2ccccc2)n1	none
O=C(NCc1ccc(OC(F)(F)F)cc1)C1CC(c2c(Cl)cccc2Cl)=NO1 (stereo not drawn)	pPAFAH FP inh 37.5 | pPAFAH confirm inactive
CCOC(=O)c1cc(-c2ccc(F)cc2)n(CCC(=O)NC2CCN(Cc3ccccc3)CC2)c1C	pPAFAH FP inh 39.9 | pPAFAH confirm inactive
Cc1cc(O)c2c(c1)C(=O)[C@@]13Oc4c5c(c(O)c6c(O)cc(C)cc46)C(=O)C[C@H](O)[C@H]5[C@@H]1[C@@H](O)CC(=O)C3=C2O	none (no result: Apaf1 inhib, pPAFAH FP inh)
CCc1ccc(NC(=O)C(C)OC(=O)c2cc(=O)[nH]c3ccc(S(=O)(=O)Nc4ccc(F)cc4)cc23)cc1 (stereo not drawn)	pPAFAH FP inh 73.2 | pPAFAH confirm 55.8
